From ChEMBL document CHEMBL1137312, “Design and synthesis of a novel photoaffinity ligand for the dopamine and serotonin transporters based on 2beta-carbomethoxy-3beta-biphenyltropane” (J Med Chem, 2006)
Activity calls are given as the source filed them. The rule behind the calls is not given here.

Key:
[1] = target: Sodium-dependent dopamine transporter (Rattus norvegicus, UniProt P23977); test: Displacement of [3H]WIN-35428 from DAT in rat striatal membrane; assay type: cell membranes, Striatum
Sodium-dependent dopamine transporter, sequence (P23977 whole entry): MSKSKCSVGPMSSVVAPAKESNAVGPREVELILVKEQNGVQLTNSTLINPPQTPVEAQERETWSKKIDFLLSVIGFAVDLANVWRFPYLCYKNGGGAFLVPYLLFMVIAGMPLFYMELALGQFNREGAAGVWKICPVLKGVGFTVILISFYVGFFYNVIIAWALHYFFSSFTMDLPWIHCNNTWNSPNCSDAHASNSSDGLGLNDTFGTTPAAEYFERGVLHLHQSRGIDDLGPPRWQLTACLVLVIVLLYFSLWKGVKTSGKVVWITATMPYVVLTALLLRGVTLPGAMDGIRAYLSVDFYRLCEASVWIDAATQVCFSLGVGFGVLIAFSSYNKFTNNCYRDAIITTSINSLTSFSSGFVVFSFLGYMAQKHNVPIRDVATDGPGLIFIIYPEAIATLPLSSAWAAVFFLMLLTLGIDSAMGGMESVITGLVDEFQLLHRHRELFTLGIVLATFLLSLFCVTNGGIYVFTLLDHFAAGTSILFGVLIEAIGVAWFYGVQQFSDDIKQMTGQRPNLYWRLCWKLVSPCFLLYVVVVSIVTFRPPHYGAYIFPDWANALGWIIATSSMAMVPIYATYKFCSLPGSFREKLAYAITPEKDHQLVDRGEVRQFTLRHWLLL
How it was run: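 Competition binding against [3H]WIN 35 428 in rat striatal membranes. Ligand was used as free base, freshly prepared and kept in the dark. Ki from at least three independent experiments, each in triplicate. Values are mean ± SEM.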

[2] = target: Sodium-dependent serotonin transporter (Rattus norvegicus, UniProt P31652); test: Displacement of [3H]citaloporam from SERT in rat brain; assay type: tissue-based
Sodium-dependent serotonin transporter, sequence (P31652 whole entry): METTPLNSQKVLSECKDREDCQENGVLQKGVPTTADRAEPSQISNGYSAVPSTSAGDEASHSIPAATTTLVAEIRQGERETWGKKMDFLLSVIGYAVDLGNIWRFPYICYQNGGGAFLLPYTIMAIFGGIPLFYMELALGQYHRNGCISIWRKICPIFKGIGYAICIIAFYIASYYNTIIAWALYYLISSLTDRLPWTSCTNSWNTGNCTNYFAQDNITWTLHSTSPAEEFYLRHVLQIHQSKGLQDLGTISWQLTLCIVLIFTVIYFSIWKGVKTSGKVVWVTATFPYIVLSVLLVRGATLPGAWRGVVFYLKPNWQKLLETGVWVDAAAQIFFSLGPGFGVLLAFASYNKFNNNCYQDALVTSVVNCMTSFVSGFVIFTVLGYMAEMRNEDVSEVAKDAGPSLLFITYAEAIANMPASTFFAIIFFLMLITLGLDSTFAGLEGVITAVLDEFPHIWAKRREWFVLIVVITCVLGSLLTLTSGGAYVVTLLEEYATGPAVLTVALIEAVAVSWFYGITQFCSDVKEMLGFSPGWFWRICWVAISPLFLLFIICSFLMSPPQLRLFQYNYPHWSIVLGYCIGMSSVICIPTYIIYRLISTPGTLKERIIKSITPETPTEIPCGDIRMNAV
How it was run: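 Competition binding against [3H]citalopram in rat brain stem or midbrain membranes. Ligand was used as free base, freshly prepared and kept in the dark. Ki from at least three independent experiments, each in triplicate. Values are mean ± SEM.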

[3] = target: Sodium-dependent serotonin transporter (Homo sapiens) (UniProt P31645); test: Photo labeling activity at human SERT expressed in HEK293 cells in the presence of (-)cocaine; assay type: cell-based; conditions: tested as the 125I-labelled form
Sodium-dependent serotonin transporter (Homo sapiens), sequence (P31645 whole entry, looked up): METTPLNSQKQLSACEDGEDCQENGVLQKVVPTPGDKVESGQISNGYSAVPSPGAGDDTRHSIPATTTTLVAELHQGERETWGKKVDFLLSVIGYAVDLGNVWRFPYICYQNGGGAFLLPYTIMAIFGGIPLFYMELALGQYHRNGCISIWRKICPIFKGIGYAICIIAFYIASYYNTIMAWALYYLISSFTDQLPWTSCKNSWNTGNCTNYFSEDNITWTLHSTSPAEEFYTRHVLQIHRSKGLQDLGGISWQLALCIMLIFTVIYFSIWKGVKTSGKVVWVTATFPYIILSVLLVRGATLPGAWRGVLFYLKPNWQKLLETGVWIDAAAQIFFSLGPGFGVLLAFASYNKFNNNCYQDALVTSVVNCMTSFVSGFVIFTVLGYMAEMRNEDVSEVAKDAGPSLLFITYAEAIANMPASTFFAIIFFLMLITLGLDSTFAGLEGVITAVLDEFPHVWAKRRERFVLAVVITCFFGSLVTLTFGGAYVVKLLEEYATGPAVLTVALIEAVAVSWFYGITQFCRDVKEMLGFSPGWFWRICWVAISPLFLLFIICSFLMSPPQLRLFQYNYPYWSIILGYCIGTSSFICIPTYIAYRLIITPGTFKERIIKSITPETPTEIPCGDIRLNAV
How it was run: (§1)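 Cocaine-protection version of the photolabeling. HEK 293 cells expressing hDAT or hSERT were photolabeled with [125I] azido ligand in the presence of 10 µM (-)cocaine. Cells were solubilized and immunoprecipitated with transporter-specific antisera. Read-out was SDS-PAGE and autoradiography.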

[4] = target: Sodium-dependent dopamine transporter (Homo sapiens) (UniProt Q01959); test: Photo labeling activity at human DAT expressed in HEK293 cells; assay type: cell-based; conditions: tested as the 125I-labelled form
Sodium-dependent dopamine transporter (Homo sapiens), sequence (Q01959 whole entry): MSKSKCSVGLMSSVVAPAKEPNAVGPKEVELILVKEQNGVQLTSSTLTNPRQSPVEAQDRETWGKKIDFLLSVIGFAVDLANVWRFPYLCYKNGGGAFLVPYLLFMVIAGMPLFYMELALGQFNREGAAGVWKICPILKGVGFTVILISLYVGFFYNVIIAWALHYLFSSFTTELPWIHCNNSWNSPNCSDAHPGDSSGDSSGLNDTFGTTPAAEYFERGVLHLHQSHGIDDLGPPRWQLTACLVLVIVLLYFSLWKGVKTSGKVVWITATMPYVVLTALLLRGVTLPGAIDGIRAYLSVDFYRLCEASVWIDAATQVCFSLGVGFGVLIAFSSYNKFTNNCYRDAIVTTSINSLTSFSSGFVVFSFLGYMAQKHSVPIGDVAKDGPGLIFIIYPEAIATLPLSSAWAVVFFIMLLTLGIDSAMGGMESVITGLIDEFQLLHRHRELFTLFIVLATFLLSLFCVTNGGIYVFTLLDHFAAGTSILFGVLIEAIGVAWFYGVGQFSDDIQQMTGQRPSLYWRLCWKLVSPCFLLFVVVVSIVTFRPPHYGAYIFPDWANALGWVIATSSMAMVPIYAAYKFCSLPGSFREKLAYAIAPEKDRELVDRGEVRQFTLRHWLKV
How it was run: (§2)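 HEK 293 cells expressing hDAT or hSERT were photolabeled with [125I] azido ligand (specific activity about 2000 mCi/µmol, radiochemical purity 99%). Cells were solubilized and lysates immunoprecipitated with DAT- or SERT-specific antisera. Read-out was SDS-PAGE and autoradiography, detecting labeled protein bands of 80 or 66 kDa.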

[5] = target: Sodium-dependent serotonin transporter (Homo sapiens) (UniProt P31645); test: Photo labeling activity at human SERT expressed in HEK293 cells; assay type: cell-based; conditions: tested as the 125I-labelled form; how it was run: as §2
[6] = target: Sodium-dependent dopamine transporter (Homo sapiens) (UniProt Q01959); test: Photo labeling activity at human DAT expressed in HEK293 cells in the presence of (-)cocaine; assay type: cell-based; conditions: tested as the 125I-labelled form; how it was run: as §1

Structure (SMILES)	Ki [1]	Ki [2]	Activity [3]	Activity [4]	Activity [5]	Activity [6]
COC(=O)[C@@H]1C2CCC(C[C@@H]1c1ccc(Br)cc1)N2C (some centres undefined)	0.42 nM	4.1 nM	–	–	–	–
COC(=O)[C@@H]1C2CCC(C[C@@H]1c1ccc(-c3ccc(N=[N+]=[N-])c(I)c3)cc1)N2C (some centres undefined)	15.1 nM	109 nM	inactive	Active	Active	inactive
COC(=O)[C@@H]1C2CCC(C[C@@H]1c1ccc(-c3ccc(N)c(I)c3)cc1)N2C (some centres undefined)	134 nM	8.82 nM	–	–	–	–
COC(=O)[C@@H]1C2CCC(C[C@@H]1c1ccc(-c3ccc(N)cc3)cc1)N2C (some centres undefined)	12.9 nM	1070 nM	–	–	–	–
COC(=O)[C@@H]1C2CCC(C[C@@H]1c1ccc(-c3ccc([N+](=O)[O-])cc3)cc1)N2C (some centres undefined)	5.03 nM	51 nM	–	–	–	–
